Assay results from the RNAGym collection of RNA variant scans (doi:10.1126/science.aae0568).
Variants at the floor of the assay were thinned out.

B1: tRNA (parent)
chain: GUUCCGUUGGCGUAAUGGUAACGCGUCUCCCUCCUAAGGAGAAGACUGCGGGUUCGAGUCCCGUACGGAACG

Variants of: B1
Assay: yeast fitness relative to wild type (ratio to wild type); higher = fitter; tRNA-Arg(CCU), competitive growth, 37 C, YPD
Procedure, shortened: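 Genotype frequency changes were the basis for Darwinian fitness relative to wild type. The frequencies came from 100-nucleotide paired-end sequencing of gene amplicons from the start population and each end population of pooled yeast strains with tRNA-Arg(CCU) gene variants at the native locus. Competition ran in YPD at 37°C for 24 hours in six replicates, genotypes needed ≥ 100 starting reads, and estimates < 0.5 were set to 0.5.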

Variant | yeast fitness
A21U U54A G56C A70G | 0.576
A21G A43U C49U U53C C61G | ≤ 0.5
A21C C33U C55A | 0.533
A21U A42C U47G G63A A69U | ≤ 0.5
C22G C31G C49U | 0.605
A21U G25A G56C | ≤ 0.5
C22G G23C C27A U28C C60A | ≤ 0.5
A21U C62U C66G | ≤ 0.5
C22G C30U U54C | 0.554
C22G C27G C31G C61G A69U | 0.62
C22G C29A U53A C66U | ≤ 0.5
A21C C62U C66A | ≤ 0.5
A21U G50C C61G A70U | ≤ 0.5
A21G C33U C49A | 0.502
A21U U32C A45U G67C | ≤ 0.5
C22G G41A A43C G51C C66U G67U | ≤ 0.5
A21U C34G G52A C61A | 0.553
C22A C27U | 0.976
A21U C29A | 0.751
A21G C46U | 0.97
A21G C46A | 1.01
C22A U53C | 0.764
A21U C34A U54A C62A A70G | ≤ 0.5
C22A C24U G58C C62G | ≤ 0.5

Variant | yeast fitness
A21C G23C G52C | ≤ 0.5
A21U G23C C62A | ≤ 0.5
A21U A70U | 0.754
C22A C29U C62G | ≤ 0.5
A21C G41A G48C G51C G52C | ≤ 0.5
A21G U28A C29U G58A | 0.528
A21U C22G C66U | 0.568
A21C C34U A36U G38C C49U | ≤ 0.5
A21C C34G G48C | ≤ 0.5
A21U G48C | 0.586
A21G G50A C55U U64C | ≤ 0.5
A21G C29U G38C | 0.814
A21G G39A U54C | 0.589
A21C U53G | 0.567
A21U U54C | 0.703
A21G C29U A37U G63C | ≤ 0.5
C22G C31G C66U | 0.64
A21G C66U | 0.858
A21G C46U C66U | 0.742
C22G G48C A69C | 0.589
A21G C31G A65C | 0.674
A21C G25C U26G G50U G56A U59A A70C | 0.541
C22G C29A G63A | 0.553
A21G C49G U59C | 0.583

Variant | yeast fitness
C22A C24G G56C | 0.786
C22G G50A | 0.837
C22G C30G C33G A37U C61G | 0.683
C22G C34A A36U A42C C46G | ≤ 0.5
A21C C46G C49G G56A | 0.528
A21C U28A G68A | ≤ 0.5
A21G C30U G67A | 0.633
A21G C22A G50C | ≤ 0.5
A21U A42U C66U | ≤ 0.5
A21C G25C U26G U59A G63C G68U | ≤ 0.5
C22A C27G G41A C62A | 0.655
C22A G68U | 0.825
C22A G68C | 0.822
C22A G68A | 0.869
C22G C31A A43G A69U | ≤ 0.5
A21C U28C | 0.852
A21G C55U C66U | ≤ 0.5
C22A A57U | 0.606
A21G A45C C49U C55U | 0.531
C22A U26A A36U G56C C60G | ≤ 0.5
C22G C24A G38A G67A | 0.531
A21G C31G C66A | 0.505
C22G G39A G67C | 0.526
A21G G67U A70U | 0.607

Variant | yeast fitness
C22G C60A | 0.679
C22A C31G C46A C49U U54C G68A | 0.581
A21G C30A U32G G67A A69C | ≤ 0.5
C22G C27G C31G C49A G52A | ≤ 0.5
C22A G41C A65C | ≤ 0.5
A21U A42G C62A | ≤ 0.5
A21G C33G G38A A69C | ≤ 0.5
A21G U32C C34A C55A A69C | ≤ 0.5
A21G C27G C60G A70C | ≤ 0.5
A21U A65U | 0.793
A21G U59C A65U G67C A70C | ≤ 0.5
C22A U32C C66U | 0.503
A21U A36C G39A | 0.58
C22A C49U C55A | 0.656
C22G C31U U53A | ≤ 0.5
A21U C34G A42U C61U | ≤ 0.5
C22A G41A C46U C66U | 0.716
A21G A45C U59C A69G | 0.539
A21G G23A C66G | ≤ 0.5
C22A C49U G51C | ≤ 0.5
A21G C30G A36G C46G A57U | 0.551
A21U C31G C33G | ≤ 0.5
C22G C30G C55A | ≤ 0.5
C22A G25A A69C | 0.784

Variant | yeast fitness
C22A C24U C30U C31G | 0.531
A21C C61U A70U | 0.623
A21C U64A | 0.799
C22A C30U C49U C66U | 0.601
A21U C31A C61U | ≤ 0.5
C22A A40G C60G A70G | ≤ 0.5
C22G C29G G68C | ≤ 0.5
C22A G63C A65C | ≤ 0.5
A21G C62U | 0.924
C22G C31U U64C | 0.748
C22A C30U C31G C61U A69C | ≤ 0.5
C22G C55U | 0.739
C22A C24G A65U A69C | ≤ 0.5
C22G C31G C61U | 0.587
C22G G25C U26C C27G A40G | ≤ 0.5
C22G G41A G48C G68C | ≤ 0.5
A21U C34A G56C G63A U64C G67C | ≤ 0.5
A21G A45C C62U G68C A69G | ≤ 0.5
C22A C24G A36G G39C G56A | ≤ 0.5
A21C C34U | 0.536
C22A C29G C61U | ≤ 0.5
C22A G25A U64A | 0.629
C22G C33G | 0.685
A21C U32C A40G G68A | ≤ 0.5

Variant | yeast fitness
A21G C29U A36U A43U C62A | 0.559
A21G U28G C62G | ≤ 0.5
C22A C24G A69U | ≤ 0.5
A21C G38A G58C | 0.503
C22G A45U G48C C49G | ≤ 0.5
A21C C33U C61A A70C | 0.578
A21U C31A G39C C66U | ≤ 0.5
A21G G23A A45C G52A | 0.517
C22A C24G U53A | ≤ 0.5
A21G C31A | 0.962
A21C U32C C60G | ≤ 0.5
A21U C22U A42C A43U G44C A65C | 0.663
A21U C34G U35C | 0.785
A21U A37U A40U G50C G56C | ≤ 0.5
C22A G23C C34U A36G A40U G67A | ≤ 0.5
C22A C33G A43C C49U U64C | ≤ 0.5
C22G A43G C55U U64G | ≤ 0.5
A21G C33G C34G | 0.547
A21U C31U A57U | ≤ 0.5
A21U C29G C49G | 0.519
C22G C34U A43C A69U | ≤ 0.5
C22G C66U | 0.896
A21G A42U G67A | 0.54
C22G C29G G41C | ≤ 0.5

Variant | yeast fitness
A21G C55G | 0.671
A21G C55A | 0.641
A21C U26G | 0.642
A21U A43G | 0.752
A21C C33G C34G U54A | ≤ 0.5
A21G C27U C30G U32G C46G G48A C60A | 0.561
A21U A37U | 0.672
A21G A43U G58C C60A C66U | ≤ 0.5
C22G A45U | 0.712
A21G C34G G56A C66G | ≤ 0.5
A21G U26C C27G G48C G67A | ≤ 0.5
C22G G25C A37G | ≤ 0.5
C22G C24G A45C G63C | 0.563
C22A A36G | 0.8
A21U C29U G48A U54C | ≤ 0.5
A21G C49U | 0.994
A21U G52A C62G | ≤ 0.5
A21U A69C A70G | 0.594
A21G A37G C60G | ≤ 0.5
A21U C27G C33U C34A G51C A57C | ≤ 0.5
A21G U32A C66U | 0.512
A21G C30U U53A A57U A65U | ≤ 0.5
A21G U26C G48C | 0.615
